Our source for the folding enthalpy and Tm values is the array DNA melting data of Ke et al. (doi:10.1101/2024.01.08.574731).

The nature of data set [1]: folding enthalpy; higher = less favourable; fluorescence melt of hairpins on a sequencing array, two-state fit. Conditions: sodium 0.088 M. The method, boiled down: (§1)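 Cy3 signals were normalised both to pre-quench Cy3 and to control constructs. They came from library hairpins carrying annealed Cy3 and quencher oligos on a sequenced MiSeq flow cell, imaged in 50 mM Na-HEPES pH 8.0, 25 mM NaCl, in 2.5 °C steps up to 60 °C. Bootstrapped two-state fits gave melting temperature and folding enthalpy, and four replicates were combined by inverse variance. Fitted temperatures were then raised by 9.35 °C to match UV melts.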

Data set [2] in a line: melting temperature; fluorescence melt of hairpins on a sequencing array, two-state fit, raised by 9.35 °C to match UV melts. Conditions: sodium 0.088 M. The procedure, abridged:
as §1

Regarding GTAGTGCGAAAGCATAC (((.(((....)))))), the folding enthalpy in data set [1] was -12.6 kcal/mol. For the same sequence, the Tm in data set [2] turned out to be 40.5 °C.
The like results for GGACCCGAAAGGGTGTCC ((((((....)))..))) were, in that order, -14 kcal/mol and 47.1 °C.
The like results for GGAACCGAAAGGTGTCC ((((((....))).))) were, in that order, -17.7 kcal/mol and 47.5 °C.
Turning to GTAAGGGGAAACCCTTGC (.(((((....))))).), the folding enthalpy in data set [1] was -23.3 kcal/mol. The Tm in data set [2] stood at 46.2 °C.
In the case of GATCTGTGACCAGATC ((((((....)))))), the folding enthalpy in data set [1] is -36.5 kcal/mol. In addition, in data set [2], the Tm is 47.8 °C.
The matching figures for GCCCGTGGAAACATGGGC ((((.((....)).)))): -46 kcal/mol and 61.2 °C.
The matching figures for GCCTCCGAAAGGAAAGGC ((((((....)))..))): -29.6 kcal/mol and 53 °C.
The matching figures for GCAACAGGAAACTGTTGC (((((((....))))))): -40.3 kcal/mol and 68.5 °C.
For GTCCGACGAAAGTCTGAC (((.(((....))).))), the folding enthalpy in data set [1] is -27.1 kcal/mol. Also, in data set [2], the Tm is 49.1 °C.
In the case of GTTTAGGGAAACCTAAAC (((((((....))))))), in data set [1], the folding enthalpy was -39.9 kcal/mol. Moreover, in data set [2], the Tm stood at 52.7 °C.
The like results for GTCATAGGAAACCATGAC (((((.(....).))))) were, in that order, -27.6 kcal/mol and 38.5 °C.
The like results for GACTTGCGAAAGCATGTC (((.(((....))).))) were, in that order, -25.2 kcal/mol and 55.8 °C.
The like results for GCACGCCGAAAGGCTGC (((.(((....)))))) were, in that order, -21.8 kcal/mol and 64.6 °C.
Take GATCGACTGTTCGATC ((((((....)))))): in data set [1], the folding enthalpy was -40.5 kcal/mol. Moreover, the Tm in data set [2] was determined as 50.6 °C.
The matching figures for GGTTACGAAAGTAAACC ((((((....))).))): -24.2 kcal/mol and 48.8 °C.
The matching figures for GTAGCGGGAAACCGTTAC (((.(((....))).))): -30.2 kcal/mol and 47.8 °C.
The like results for GCGGTTGCCGC ((((...)))) were, in that order, -21.2 kcal/mol and 56.6 °C.
Take GCAAGAGCGAAAGCTTGC (((..(((....)))))): the folding enthalpy in data set [1] was -22.8 kcal/mol. The Tm in data set [2] came out at 51.9 °C.
Regarding GCAAGCGAAAGCTGTGC ((((((....))).))), in data set [1], the folding enthalpy is -15.8 kcal/mol. In addition, the Tm in data set [2] was found to be 55.9 °C.
As to GTTGGACGAAAGTCGAAC (((.(((....))).))), the folding enthalpy in data set [1] was -16.8 kcal/mol. Also, in data set [2], the Tm stood at 49.1 °C.
Consider GACAATGGAAACATTGCC (.(((((....))))).), for which the folding enthalpy in data set [1] was -18.6 kcal/mol. The Tm in data set [2] turned out to be 38.2 °C.
CACTTGAAAAAGTG (((((....))))): in data set [1], the folding enthalpy was -21.2 kcal/mol. Further, the Tm in data set [2] turned out to be 43.6 °C.
In the case of GCCATGCGAAAGCACCGC ((..(((....)))..)), in data set [1], the folding enthalpy is -8.84 kcal/mol. The Tm in data set [2] stood at 24.1 °C.
GATCGACCTCTCGATC ((((((....)))))): the folding enthalpy in data set [1] was -35.8 kcal/mol. Further, in data set [2], the Tm turned out to be 50 °C.
For GCCTATCGAAAGATGGC (((.(((....)))))), the folding enthalpy in data set [1] was -30.9 kcal/mol. In addition, the Tm in data set [2] was 50.9 °C.
The matching figures for GCATCCGAAAGGAAGTGC ((((((....)))..))): -24.3 kcal/mol and 41.3 °C.
The like results for GGCCACGAAAGTGCTGCC ((((((....)))..))) were, in that order, -20.4 kcal/mol and 48.8 °C.
As to GATCTGGGAAACCAGGTC ((.((((....)))).)), in data set [1], the folding enthalpy is -25 kcal/mol. The Tm in data set [2] was 48.4 °C.
Turning to GTAAACGAAAGTTACTAC ((((((....)))..))), in data set [1], the folding enthalpy is -17.6 kcal/mol. Also, in data set [2], the Tm was determined as 34.8 °C.
The like results for GCTGTTGAAAAACAGC ((((((....)))))) were, in that order, -38.6 kcal/mol and 59.2 °C.
The matching figures for GACGATACGAAAGTAGTC (((..(((....)))))): -17 kcal/mol and 36.1 °C.
The like results for GTTCCGGGAAACTGGGAC ((.((.(....).)).)) were, in that order, -28.2 kcal/mol and 41.4 °C.
For ACTCAGAAATGAGT (((((....))))), the folding enthalpy in data set [1] was -22 kcal/mol. Besides, the Tm in data set [2] worked out at 36.7 °C.
The like results for GCACCGGGAAACCGGCGC ((.((((....)))).)) were, in that order, -41.3 kcal/mol and 59.6 °C.
The like results for GGTTTCGGAAACGGAACC ((((.((....)).)))) were, in that order, -45 kcal/mol and 52.6 °C.
Consider GACACCGGAAACGACGTC (((..((....))..))), for which, in data set [1], the folding enthalpy was -21.9 kcal/mol. The Tm in data set [2] worked out at 29.4 °C.
The like results for GATCAGGGCCCTGATC ((((((....)))))) were, in that order, -58.9 kcal/mol and 60.3 °C.
The matching figures for GGATCACGAAAGTGGTCC (((.(((....))).))): -33.7 kcal/mol and 60.4 °C.
Consider GATTTCCGAAAGGAGATC (((.(((....))).))), for which the folding enthalpy in data set [1] was -34.3 kcal/mol. Besides, the Tm in data set [2] is 46.8 °C.
Take GCGATTCGAAAGAACGC (((.(((....)))))): the folding enthalpy in data set [1] is -30.2 kcal/mol. Moreover, the Tm in data set [2] was found to be 52.8 °C.
Consider GATGACGAAAGTCCATC ((((((....))).))), for which, in data set [1], the folding enthalpy was -17.2 kcal/mol. Moreover, the Tm in data set [2] came to 41.5 °C.
The matching figures for GGTTGAGCGAAAGCTACC (((..(((....)))))): -13.1 kcal/mol and 42.4 °C.
Turning to GAGTTCGGAAACAAACTC (((((.(....).))))), in data set [1], the folding enthalpy is -27.5 kcal/mol. For the same sequence, in data set [2], the Tm is 34 °C.
The like results for TGTGTGAAAACACA (((((....))))) were, in that order, -20 kcal/mol and 49 °C.
GATCTGCAACAGATC ((((((...)))))): the folding enthalpy in data set [1] was -28.8 kcal/mol. For the same sequence, the Tm in data set [2] came out at 46.3 °C.
The matching figures for GATCGGGCTCCCGATC ((((((....)))))): -40.6 kcal/mol and 58.5 °C.
Take GCGCGGCGAAAGCCCCGC (((.(((....))).))): the folding enthalpy in data set [1] was -37.7 kcal/mol. Also, in data set [2], the Tm is 59.4 °C.
In the case of GCGCCGCGAAAGCAACGC (((..((....))..))), the folding enthalpy in data set [1] was -18.1 kcal/mol. Further, the Tm in data set [2] came to 51.1 °C.
The like results for GTTCGCGAAAGCGCTAAC ((((((....)))..))) were, in that order, -9.92 kcal/mol and 25.1 °C.
In the case of GATACCGAAAGGTTCATC ((((((....)))..))), the folding enthalpy in data set [1] was -12.4 kcal/mol. Also, the Tm in data set [2] amounted to 32 °C.
The matching figures for GCGCAGCGAAAGCTCGC (((.(((....)))))): -15.8 kcal/mol and 63.3 °C.
Take GATCCCTTTGGGATC ((((((...)))))): in data set [1], the folding enthalpy is -40.6 kcal/mol. Besides, the Tm in data set [2] was 63.5 °C.
Take GGTCTAGGAAACTAGATC (.(((((....))))).): the folding enthalpy in data set [1] was -29.8 kcal/mol. Moreover, the Tm in data set [2] amounted to 40.3 °C.
Turning to GCTGCGCGAAAGCAAAGC (((..((....))..))), in data set [1], the folding enthalpy was -30.6 kcal/mol. In addition, the Tm in data set [2] was determined as 62 °C.
The matching figures for GCGTGCCTACGC ((((....)))): -27.6 kcal/mol and 57 °C.
The matching figures for GCTACCGCGAAAGCGAGC (((..(((....)))))): -11.5 kcal/mol and 35.9 °C.
Take GTGGACGGAAACATCCAC (((((.(....).))))): the folding enthalpy in data set [1] is -31.8 kcal/mol. The Tm in data set [2] was found to be 43.6 °C.
The like results for CGCTGGAAACAGCG (((((....))))) were, in that order, -31.2 kcal/mol and 66.2 °C.
GATCTCTGCGGAGATC ((((((....)))))): in data set [1], the folding enthalpy is -43.7 kcal/mol. In addition, the Tm in data set [2] came out at 55.9 °C.
Consider GAAACGGGAAACCGTCTC ((.((((....)))).)), for which the folding enthalpy in data set [1] was -13.5 kcal/mol. Further, the Tm in data set [2] amounted to 32.9 °C.
The matching figures for GTCGGCGGAAACGCTGGC (.(.(((....))).).): -21.2 kcal/mol and 50.5 °C.
As for GCGGTGGGAAACTGCCGC ((((..(....)..)))), the folding enthalpy in data set [1] is -41.6 kcal/mol. Moreover, the Tm in data set [2] came out at 56.6 °C.
On to GGACCCCGAAAGGGCTCC (((.(((....))).))), for which the folding enthalpy in data set [1] was -16.3 kcal/mol. The Tm in data set [2] worked out at 48.6 °C.
The like results for GATCGGGGAGCCGATC ((((((....)))))) were, in that order, -35.1 kcal/mol and 59.5 °C.
Turning to GCCTGGCGAAAGCGACGC ((.(.((....)).).)), the folding enthalpy in data set [1] was -6.72 kcal/mol. Further, the Tm in data set [2] is 36 °C.
As for GTCCAAGGAAACTTGGAC (((((((....))))))), in data set [1], the folding enthalpy is -41.8 kcal/mol. Also, the Tm in data set [2] was determined as 61.6 °C.
The like results for GCCAGGCGAAAGCCCAGC ((..(((....)))..)) were, in that order, -13.5 kcal/mol and 40.2 °C.
Regarding GATCCTTATTAGGATC ((((((....)))))), the folding enthalpy in data set [1] is -37.8 kcal/mol. In addition, the Tm in data set [2] turned out to be 51.7 °C.
Consider GCGTCCATACGC ((((....)))), for which, in data set [1], the folding enthalpy was -23.3 kcal/mol. In addition, the Tm in data set [2] came out at 52.7 °C.
The matching figures for GAACAGGGAAACTTGTTC (((((.(....).))))): -27.2 kcal/mol and 37.1 °C.
The like results for GCGATCGAAAGATTGCGC ((((((....)))..))) were, in that order, -39.6 kcal/mol and 57.2 °C.
The matching figures for GATCTACCTTAGATC ((((((...)))))): -32 kcal/mol and 39.1 °C.
In the case of GATCTCTGAAGAGATC ((((((....)))))), the folding enthalpy in data set [1] is -35.2 kcal/mol. In data set [2], the Tm was 54.2 °C.
Take GATCCCGACGGGATC ((((((...)))))): the folding enthalpy in data set [1] is -28.4 kcal/mol. In addition, in data set [2], the Tm worked out at 68 °C.
